As usually defined, the EC50 is the concentration needed to bring the measured effect to its halfway point. The term AUC denotes the area under the concentration-time curve, a measure of exposure. Low readings indicate low exposure, high ones high exposure. Broadly, the Ki is the dissociation constant of the complex between target and ligand, obtained from inhibition or displacement. Low readings indicate tighter binding, high ones weaker binding. Usually Emax stands for the greatest response seen or fitted, relative to the assay's reference.

Experimental findings from ChEMBL document CHEMBL1909630, “Azaxanthene based selective glucocorticoid receptor modulators: design, synthesis, and pharmacological evaluation of (S)-4-(5-(1-((1,3,4-thiadiazol-2-yl)amino)-2-methyl-1-oxopropan-2-yl)-5H-chromeno[2,3-b]pyridin-2-yl)-2-fluoro-N,N-dimethylbenzamide (BMS-776532) and its methylene homologue …” (J Med Chem, 2011) are described below.

Where only a bound is given, the exact number is not on record here.

The target of one data set is T1, Glucocorticoid receptor (Homo sapiens, UniProt P04150).
T1 sequence (P04150 whole entry): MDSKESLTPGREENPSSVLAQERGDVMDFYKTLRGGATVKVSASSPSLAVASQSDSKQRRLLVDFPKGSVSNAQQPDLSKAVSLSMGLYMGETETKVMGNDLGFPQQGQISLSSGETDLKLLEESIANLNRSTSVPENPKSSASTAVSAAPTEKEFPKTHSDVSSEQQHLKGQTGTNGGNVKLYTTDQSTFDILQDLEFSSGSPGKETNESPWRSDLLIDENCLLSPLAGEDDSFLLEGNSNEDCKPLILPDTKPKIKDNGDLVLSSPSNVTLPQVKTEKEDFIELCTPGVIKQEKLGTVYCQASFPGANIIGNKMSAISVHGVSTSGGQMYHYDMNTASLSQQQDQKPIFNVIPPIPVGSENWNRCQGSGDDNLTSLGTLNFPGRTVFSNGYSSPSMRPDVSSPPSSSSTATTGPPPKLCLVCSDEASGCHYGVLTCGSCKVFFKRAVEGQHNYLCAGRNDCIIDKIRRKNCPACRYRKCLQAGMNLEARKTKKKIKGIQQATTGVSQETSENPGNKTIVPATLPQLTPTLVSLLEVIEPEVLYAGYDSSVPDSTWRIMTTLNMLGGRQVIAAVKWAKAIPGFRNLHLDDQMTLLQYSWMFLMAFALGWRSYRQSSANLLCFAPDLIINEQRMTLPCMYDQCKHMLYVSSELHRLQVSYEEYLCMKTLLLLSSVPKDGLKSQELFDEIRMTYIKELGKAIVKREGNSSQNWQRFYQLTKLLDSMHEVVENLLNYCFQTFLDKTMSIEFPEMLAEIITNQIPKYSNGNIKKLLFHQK
In words: Transactivation activity at GR-alpha in human NP1 Hela cells assessed as inhibition of GAL4-DBD after 20 hrs by luciferase reporter gene assay. In kind it is cell-based. A general note: In a reporter assay the amount or activity of a reporter protein is the signal.

Data set [1] in a line: AUC in Sprague-Dawley rat at 10 mg/kg, po. In kind it is ADME, organism-based. More on the design: dose 10 mg/kg, route oral. Conditions: plasma. In short, it runs like this:
(§1)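 Male Sprague-Dawley rats received a single intravenous (1 mg/kg) or oral (10 or 50 mg/kg) dose. Plasma pharmacokinetic parameters were derived from these profiles.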

Data set [2] concerns MG-63. Nature of the data set: Induction of glutamine synthase expression in human MG63 cells after overnight incubation by spectrophotometry. In kind it is cell-based.
A further data set has as its system Rattus norvegicus. In words: Antiinflammatory activity in po dosed Freund's complete adjuvant-induced Lewis rat arthritis model assessed as reduction in progression of arthritis. The class given is functional, organism-based. In short, it runs like this:
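Male Lewis rats were inoculated with Mycobacterium butyricum in incomplete Freund's adjuvant. Oral dosing was daily and preventative, running from day 0 to day 21. Onset and progression of arthritis were followed, and ED50 was estimated from the dose response.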

The subject of a further data set is Blood. In words: Antiinflammatory activity in human whole blood assessed as inhibition of TNF-alpha-induced IL-8 production after overnight incubation by ELISA. The class given is functional, tissue-based. A general note: In an ELISA, binding on a coated surface is turned into a signal by an enzyme label.
For a further data set, the target named is T2, Androgen receptor (Homo sapiens, UniProt P10275).
T2 sequence (P10275 whole entry): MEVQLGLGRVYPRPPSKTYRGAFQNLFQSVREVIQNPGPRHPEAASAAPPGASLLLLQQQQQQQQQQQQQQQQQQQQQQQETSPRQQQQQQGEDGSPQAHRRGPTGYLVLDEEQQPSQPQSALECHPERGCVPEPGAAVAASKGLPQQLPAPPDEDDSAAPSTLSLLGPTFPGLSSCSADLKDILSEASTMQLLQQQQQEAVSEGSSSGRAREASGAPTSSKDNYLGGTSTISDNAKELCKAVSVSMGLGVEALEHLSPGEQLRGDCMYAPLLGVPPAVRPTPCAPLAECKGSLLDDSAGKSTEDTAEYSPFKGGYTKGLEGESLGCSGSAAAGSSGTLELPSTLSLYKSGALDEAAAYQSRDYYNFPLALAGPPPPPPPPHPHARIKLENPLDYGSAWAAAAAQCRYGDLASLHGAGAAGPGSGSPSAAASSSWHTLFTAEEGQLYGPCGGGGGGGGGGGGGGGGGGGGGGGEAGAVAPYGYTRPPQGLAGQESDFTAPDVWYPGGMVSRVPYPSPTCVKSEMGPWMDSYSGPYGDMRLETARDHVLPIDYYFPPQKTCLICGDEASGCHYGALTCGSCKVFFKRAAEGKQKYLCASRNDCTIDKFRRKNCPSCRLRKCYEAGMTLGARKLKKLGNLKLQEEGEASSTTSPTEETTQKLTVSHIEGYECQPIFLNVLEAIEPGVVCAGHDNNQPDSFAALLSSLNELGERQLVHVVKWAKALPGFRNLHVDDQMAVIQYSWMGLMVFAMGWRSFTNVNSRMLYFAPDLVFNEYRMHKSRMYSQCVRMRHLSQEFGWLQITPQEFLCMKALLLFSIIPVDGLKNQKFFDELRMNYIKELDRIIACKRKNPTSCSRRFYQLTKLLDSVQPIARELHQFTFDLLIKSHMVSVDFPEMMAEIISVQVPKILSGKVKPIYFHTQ
Nature of the data set: Displacement of fluorescently labeled ligand from androgen receptor by fluorescence polarization assay. In short, it runs like this: (§2)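 Binding was measured by fluorescence polarization competition between compound and a fluorescent ligand for full-length receptor or ligand-binding domain. Values are means of at least two experiments.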

The nature of data set [3]: AUC in Sprague-Dawley rat at 1 mg/kg, iv. The class given is ADME, organism-based. More on the design: dose 1 mg/kg, route intravenous. Conditions: plasma. In short, it runs like this: as §1
The test system of data set [4] is MG-63. Nature of the data set: Induction of glutamine synthase expression in human MG63 cells after overnight incubation by spectrophotometry relative to prednisolone. The class given is cell-based.
The target of a further data set is T3, Estrogen receptor (Homo sapiens, UniProt P03372).
T3 sequence (P03372 whole entry): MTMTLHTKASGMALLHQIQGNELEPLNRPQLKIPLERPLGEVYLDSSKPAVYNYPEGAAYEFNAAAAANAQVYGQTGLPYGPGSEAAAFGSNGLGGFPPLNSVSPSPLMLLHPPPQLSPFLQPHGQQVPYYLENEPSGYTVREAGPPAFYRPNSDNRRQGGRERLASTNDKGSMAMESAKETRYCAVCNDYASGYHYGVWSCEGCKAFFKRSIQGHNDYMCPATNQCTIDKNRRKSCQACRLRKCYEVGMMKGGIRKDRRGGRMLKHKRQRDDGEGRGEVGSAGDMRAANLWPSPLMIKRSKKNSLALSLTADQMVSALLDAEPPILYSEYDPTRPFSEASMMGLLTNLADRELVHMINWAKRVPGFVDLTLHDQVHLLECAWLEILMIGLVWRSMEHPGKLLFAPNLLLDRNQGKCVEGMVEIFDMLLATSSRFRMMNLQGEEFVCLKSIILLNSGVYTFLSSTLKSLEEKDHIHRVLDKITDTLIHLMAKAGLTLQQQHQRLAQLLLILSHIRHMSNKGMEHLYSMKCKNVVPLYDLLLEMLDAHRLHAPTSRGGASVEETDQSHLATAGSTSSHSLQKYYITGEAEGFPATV
Nature of the data set: Displacement of fluorescently labeled ligand from ERalpha receptor by fluorescence polarization assay. In outline:
as §2
On the technique in general: In fluorescence polarisation assays a small probe gives low polarisation when free and higher when bound to something large.

For another data set, the system named is SAOS-2. Nature of the data set: Induction of alkaline phosphatase expression in human Saos2 cells after 3 days by spectrophotometry. In kind it is cell-based. Conditions: SAOS-2, 72 h.

On to `CN(C)C(=O)c1ccc(-c2ccc3c(n2)Oc2ccccc2[C@H]3C(C)(C)C(=O)Nc2nncs2)cc1F`, for which the EC50 on Glucocorticoid receptor stood at 0.143 µM; in the data set with MG-63 [2], 0.044 µM; in the data set with Blood, 1.47 µM. Also, the AUC came out at 0.673 µg·h/mL in data set [1] and 0.342 µg·h/mL in data set [3]. Moreover, the Activity result in the data set on Rattus norvegicus is “Dose-dependent effect”. For the same molecule, the Ki on Androgen receptor was greater than 5 µM; at Estrogen receptor it was greater than 75 µM. Besides, the Emax is 33% in the data set with MG-63 [4] and 13% in the data set with SAOS-2.
As for `CCN(C)C(=O)c1ccc(-c2ccc3c(n2)Oc2ccccc2[C@@H]3C(C)(C)C(=O)Nc2nncs2)cc1F`, the results for the EC50 at Glucocorticoid receptor, in the data set on MG-63 [2] and in the data set with Blood were 0.113 µM, 0.207 µM and 0.532 µM, respectively. Besides, the area under the curve (AUC) is 0.904 µg·h/mL in data set [1] and 0.526 µg·h/mL in [3]. Moreover, in the data set with Rattus norvegicus, the Activity result was “Dose-dependent effect”. The Ki at Androgen receptor was greater than 5 µM; at Estrogen receptor, greater than 75 µM. In addition, the Emax is 53% in the data set on MG-63 [4] and 24% in the data set with SAOS-2.
